Data taken from ChEMBL document CHEMBL1154191, “Evaluation of spirocyclic 3-(3-fluoropropyl)-2-benzofurans as sigma1 receptor ligands for neuroimaging with positron emission tomography” (J Med Chem, 2009).

What was measured:
[1] = Biodistribution in CD1 mouse thymus assessed per gram of wet tissue at 400 to 600 kBq, iv after 120 mins post-injection by gamma counting; format: ADME, organism-based; conditions: in vivo, 2 h
Summary of the method: (§1)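 Female CD-1 mice (~8-12 weeks, 20-28 g), habituated ≥48 h and fasted 24 h with water available. The [18F] tracer (>150 GBq/μmol at end of synthesis) was given in 200 μL saline into the tail vein of conscious animals. At each time point, n=4-5, mice were anaesthetised, blood and urine sampled, then killed by cervical dislocation. Organs were weighed and γ-counted, and values calculated as % ID/g wet tissue.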

[2] = Biodistribution in CD1 mouse adrenal gland assessed per gram of wet tissue at 400 to 600 kBq, iv after 60 mins post-injection by gamma counting in presence of 1 mg/kg, ip sigma 1/sigma 2 receptor antagonist haloperidol treated before compound addition; format: organism-based; set-up: dose 1 mg/kg, route intravenous; conditions: in vivo, 1 h
Summary of the method: (§2)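 Blocking arm in fasted female CD-1 mice (n=5). […] Animals were killed at 60 min post-injection, and organs were weighed and γ-counted as % ID/g wet tissue. Percent change was taken against the 60 min control group, with two-tailed unpaired Student's t test.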

[3] = Biodistribution in CD1 mouse thymus assessed per gram of wet tissue at 400 to 600 kBq, iv after 5 mins post-injection by gamma counting; format: ADME, organism-based; conditions: in vivo; summary of the method: as §1
Stomach [4] = experiment: Biodistribution in CD1 mouse stomach assessed per gram of wet tissue at 400 to 600 kBq, iv after 60 mins post-injection by gamma counting in presence of 1 mg/kg, ip sigma 1/sigma 2 receptor antagonist haloperidol treated before compound addition; format: organism-based; set-up: route intravenous; conditions: in vivo, 1 h
Summary of the method: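 They were killed at 60 min pi, and organs were weighed and γ-counted as % ID/g wet tissue. Comparison with controls used Student's t test (independent, two-tailed).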

Femur [5] = experiment: Biodistribution in CD1 mouse femur assessed per gram of wet tissue at 400 to 600 kBq, iv after 60 mins post-injection by gamma counting; format: ADME, organism-based; conditions: in vivo, 1 h
Summary of the method: (§3)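 Female CD-1 mice (~8-12 weeks, 20-28 g) were fasted 24 h with free water. Conscious mice got 400-600 kBq [¹⁸F] tracer in saline by tail vein. At 5, 30, 60 or 120 min (n=4-5 per time) they were anesthetized, blood and urine sampled, then killed by cervical dislocation. Organs were weighed and γ-counted, giving % ID/g wet tissue.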

Mus musculus [6] = experiment: Plasma concentration in CD1 mouse assessed per gram of wet tissue at 400 to 600 kBq, iv after 60 mins post-injection by gamma counting in presence of 1 mg/kg, ip sigma 1/sigma 2 receptor antagonist haloperidol treated before compound addition; format: organism-based; set-up: route intravenous; conditions: in vivo, 1 h
Summary of the method: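 Female CD-1 mice, fasted 24 h. […] Blood sampled and mice killed at 60 min pi. Samples weighed, γ-counted, %ID/g calculated. Compared with controls by two-tailed independent Student's t test.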

Stomach [7] = experiment: Biodistribution in CD1 mouse stomach assessed per gram of wet tissue at 400 to 600 kBq, iv after 30 mins post-injection by gamma counting; format: ADME, organism-based; conditions: in vivo, 0.5 h; summary of the method: as §1
Pancreas = experiment: Drug uptake in CD1 mouse pancreas at 400 to 600 kBq, iv after 120 mins post-injection by gamma counting relative to initial uptake; format: ADME, organism-based; conditions: in vivo, 2 h
Summary of the method: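 Organ % ID/g was measured by γ-counting after tail-vein injection of 400-600 kBq [18F] tracer in saline to fasted female CD-1 mice (n=4-5 per time). The 120 min pi value is expressed relative to the initial (5 min pi) uptake.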

Kidney = experiment: Biodistribution in CD1 mouse kidney assessed per gram of wet tissue at 400 to 600 kBq, iv after 5 mins post-injection by gamma counting; format: ADME, organism-based; conditions: in vivo; summary of the method: as §3
[8] = Metabolic stability in CD1 mouse urine assessed as formation of hydrophilic and lipophilioc radiometabolite at 200 to 300 MBq, iv after 45 mins post-injection by radio-HPLC and radio-TLC; format: ADME, organism-based; conditions: in vivo, 0.75 h
[9] = N-octanol-phosphate buffer distribution coefficient, log D in three buffered solution by shake flask method; format: physicochemical
Summary of the method: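 [18F]-labelled tracer partitioned between n-octanol and Sorensen's phosphate buffer (50 mM, pH 7.2), Dulbecco's PBS (pH 7.2) or TRIS-HCl (30 mM, pH 7.2). Conventional shake-flask method, multiple distribution in duplicates, n = 50 in total.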

Muscle tissue = experiment: Biodistribution in CD1 mouse muscle assessed per gram of wet tissue at 400 to 600 kBq, iv after 60 mins post-injection by gamma counting; format: ADME, organism-based; conditions: in vivo, 1 h; summary of the method: as §1
Spleen [10] = experiment: Biodistribution in CD1 mouse spleen assessed per gram of wet tissue at 400 to 600 kBq, iv after 60 mins post-injection by gamma counting; format: ADME, organism-based; conditions: in vivo, 1 h; summary of the method: as §1
[11] = Biodistribution in CD1 mouse gonad assessed per gram of wet tissue at 400 to 600 kBq, iv after 60 mins post-injection by gamma counting in presence of 1 mg/kg, ip sigma 1/sigma 2 receptor antagonist haloperidol treated before compound addition; format: organism-based; set-up: dose 1 mg/kg, route intravenous; conditions: in vivo, 1 h; summary of the method: as §2
Intestine [12] = experiment: Biodistribution in CD1 mouse intestine assessed per gram of wet tissue at 400 to 600 kBq, iv after 30 mins post-injection by gamma counting; format: ADME, organism-based; conditions: in vivo, 0.5 h; summary of the method: as §3
Femur [13] = experiment: Biodistribution in CD1 mouse femur assessed per gram of wet tissue at 400 to 600 kBq, iv after 120 mins post-injection by gamma counting; format: ADME, organism-based; conditions: in vivo, 2 h; summary of the method: as §3
Intestine [14] = experiment: Biodistribution in CD1 mouse intestine assessed per gram of wet tissue at 400 to 600 kBq, iv after 60 mins post-injection by gamma counting in presence of 1 mg/kg, ip sigma 1/sigma 2 receptor antagonist haloperidol treated before compound addition; format: organism-based; set-up: dose 1 mg/kg, route intravenous; conditions: in vivo, 1 h; summary of the method: as §2
Liver = experiment: Biodistribution in CD1 mouse liver assessed per gram of wet tissue at 400 to 600 kBq, iv after 120 mins post-injection by gamma counting; format: ADME, organism-based; conditions: in vivo, 2 h; summary of the method: as §3
Femur [15] = experiment: Biodistribution in CD1 mouse femur assessed per gram of wet tissue at 400 to 600 kBq, iv after 5 mins post-injection by gamma counting; format: ADME, organism-based; conditions: in vivo; summary of the method: as §3
Spleen [16] = experiment: Biodistribution in CD1 mouse spleen assessed per gram of wet tissue at 400 to 600 kBq, iv after 30 mins post-injection by gamma counting; format: ADME, organism-based; conditions: in vivo, 0.5 h; summary of the method: as §1
Mus musculus [17] = experiment: Plasma concentration in CD1 mouse assessed per gram of wet tissue at 400 to 600 kBq, iv after 60 mins post-injection by gamma counting; format: ADME, organism-based; conditions: in vivo, 1 h
Summary of the method: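 Female CD-1 mice (~8-12 weeks, 20-28 g), fasted 24 h with free access to water. 400-600 kBq [18F] tracer in 200 μL saline given by tail vein to conscious mice. At 5, 30, 60 or 120 min pi (n=4-5 per time) mice anaesthetised, blood taken, then euthanised. Samples weighed, γ-counted, %ID/g wet tissue calculated.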

Blood = experiment: Biodistribution in CD1 mouse blood assessed per gram of wet tissue at 400 to 600 kBq, iv after 5 mins post-injection by gamma counting; format: ADME, organism-based; conditions: in vivo; summary of the method: as §3
Lung = experiment: Biodistribution in CD1 mouse lung assessed per gram of wet tissue at 400 to 600 kBq, iv after 30 mins post-injection by gamma counting; format: ADME, organism-based; conditions: in vivo, 0.5 h; summary of the method: as §1
Cerebellum = experiment: Biodistribution in CD1 mouse cerebellum assessed per gram of wet tissue at 400 to 600 kBq, iv after 120 mins post-injection by gamma counting; format: ADME, organism-based; conditions: in vivo, 2 h; summary of the method: as §3
Heart = experiment: Biodistribution in CD1 mouse heart assessed per gram of wet tissue at 400 to 600 kBq, iv after 5 mins post-injection by gamma counting; format: ADME, organism-based; conditions: in vivo; summary of the method: as §3

SMILES: [18F]CCCC1OC2(CCN(Cc3ccccc3)CC2)c2ccccc21 (stereo not given)
- Drug uptake [1]: 2.86 %ID
- Drug uptake [2]: 5.72 %ID
- Drug uptake [3]: 3.98 %ID
- Drug uptake (Stomach [4]): 5.88 %ID
- Drug uptake (Femur [5]): 3.48 %ID
- Drug uptake (Mus musculus [6]): 0.63 %ID
- Drug uptake (Stomach [7]): 5.13 %ID
- Drug uptake (Pancreas): > 70%
- Drug uptake (Kidney): 12.1 %ID
- Activity [8]: 98%
- logD [9]: 3.03
- Drug uptake (Muscle tissue): 0.97 %ID
- Drug uptake (Spleen [10]): 5.56 %ID
- Drug uptake [11]: 4.92 %ID
- Drug uptake (Intestine [12]): 6.81 %ID
- Drug uptake (Femur [13]): 6.64 %ID
- Drug uptake (Intestine [14]): 6.6 %ID
- Drug uptake (Liver): 2.93 %ID
- Drug uptake (Femur [15]): 2.17 %ID
- Drug uptake (Spleen [16]): 5.86 %ID
- Drug uptake (Mus musculus [17]): 0.52 %ID
- Drug uptake (Blood): 1.44 %ID
- Drug uptake (Lung): 7.01 %ID
- Drug uptake (Cerebellum): 2.41 %ID
- Drug uptake (Heart): 6.52 %ID
